Assay outcomes: PubChem BioAssay, Broad Institute
EWS-Fli block – EWS/Fli transcriptional activity inhibition. A673 NR0B1-luciferase reporter, viability-normalised. inhibition, % at 12.6 µM. hit rate 0.67% among 350,000. AID 651661;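 active means mean inhibition of at least 50% after viability correction, with every replicate also passing that limit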;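 further: firefly luciferase signal divided by Alamar Blue viability fluorescence both relative to DMSO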
MLL AF4-AF9 inh – inhibitors of human MLL-AF4/AF9 interaction. AlphaScreen, biotin-AF4 peptide binding to FLAG-AF9. inhibition, % at 10 µM. AID 651704. hit rate 0.47% among 350,000;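 active means every replicate reaching a set inhibition limit, whatever the replicate mean, cut at about 25% in these data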;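 further: 0% = plate neutral control median and 100% = total signal loss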
Target sequence (P42568 whole entry, looked up): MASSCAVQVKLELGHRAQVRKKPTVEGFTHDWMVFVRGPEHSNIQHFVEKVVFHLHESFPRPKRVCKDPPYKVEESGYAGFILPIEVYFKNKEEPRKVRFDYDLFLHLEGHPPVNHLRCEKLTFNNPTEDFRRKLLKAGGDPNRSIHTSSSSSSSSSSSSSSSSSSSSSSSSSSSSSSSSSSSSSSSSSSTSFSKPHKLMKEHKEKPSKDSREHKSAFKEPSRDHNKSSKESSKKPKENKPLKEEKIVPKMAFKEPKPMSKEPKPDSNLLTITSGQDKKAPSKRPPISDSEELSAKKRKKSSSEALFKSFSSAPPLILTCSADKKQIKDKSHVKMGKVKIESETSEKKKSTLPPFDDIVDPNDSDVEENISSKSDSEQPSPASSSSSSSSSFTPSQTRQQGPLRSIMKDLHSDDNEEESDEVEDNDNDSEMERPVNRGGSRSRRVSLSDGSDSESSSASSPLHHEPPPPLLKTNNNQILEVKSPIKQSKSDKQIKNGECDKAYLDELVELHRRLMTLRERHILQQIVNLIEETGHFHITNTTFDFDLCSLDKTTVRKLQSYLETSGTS
PAX8 inh HTS – PAX8 transcriptional activity inhibition. inhibition, % at 12.6 µM. hit rate 1.2% among 360,000. RMG-I TPO-luciferase reporter, SteadyGlo, 24 h. AID 652154;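 active means mean replicate inhibition at least 60% with every replicate also reaching 60%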;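 further: luciferase light reporting Pax8 driven TPO promoter activity; plate controls were median of neutral control wells for no effect and mitoxantrone controls for full effect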
FN deposit inh – fibronectin deposition inhibition; AH1F fibroblasts, Alexa488-fibronectin deposition fluorescence, overnight; inhibition, % at 12.6 µM; hit rate 0.086% among 350,000; AID 743247;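 active means mean inhibition across replicates of 30% or more, regardless of how many single replicates reach that level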;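 further: positive control wells lacked labelled fibronectin entirely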
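Material: AH1F fibroblast monolayer depositing Alexa488-labelled fibronectin into matrix / Amount: 10000 AH1F cells per well / Signal: fluorescence 485/525 nm / Medium: DMEM, 2% serum / Compound: single dose, pinned / Incubation: 1 h cell adhesion before compound, then overnight fibronectin incubation / Reagent: Alexa488-FN, 24 nM final / Read-out: inhibition of fibronectin deposition signal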
N-glyco inh – N-linked glycosylation inhibition; D54 ERlucT glycosylation luciferase reporter, 24 h; percent of 100 nM tunicamycin response; reporter increase, % at 12.5 µM; hit rate 0.23% among 360,000; AID 588692;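 active means mean luciferase reporter signal, scaled so untreated is 0 and the glycosylation-blocking control 100, at or above a set limit in every replicate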;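 further: luciferase carries N-glycosylation sites so blocking glycosylation raises the light; 0% = median of neutral control wells and 100% = median of 100 nM tunicamycin wells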
Env fusion inh – HIV envelope-mediated fusion inhibition. inhibition, % at 12.3 µM. HeLa-JRFL Env/CEM21 cell fusion, luciferase. hit rate 1.1% among 360,000;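 active means mean replicate inhibition score of at least 50 and every replicate individually at or above 50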;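 further: 0% = plate neutral controls and 100% = maraviroc near 300 nM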
Active calls of the source: *; ? = inconclusive; / = not tested or not shown; [ ] = remark or other dose. An excerpt weighted towards active compounds, which were near 2.5% of everything screened.

SMILES	EWS-Fli block	MLL AF4-AF9 inh	PAX8 inh HTS	FN deposit inh	N-glyco inh	Env fusion inh
COc1ccc(NC(=O)N(C)C[C@H]2Oc3ccc(NC(=O)Cn4cnnn4)cc3C(=O)N([C@@H](C)CO)C[C@H]2C)cc1	7	-1	/	/	/	/
O=C([C@H]1[C@H](CO)[C@H]2Cn3c(cccc3=O)[C@H]2N1Cc1ccccn1)N1CCC(Cc2ccccc2)CC1	-76	-1	-12	/	/	/
C=C[C@H](COC(C)=O)N(Cc1ccc(OC(C)=O)c(OC)c1)S(=O)(=O)c1ccc(Br)cc1	-16	-1	-5	/	/	-1[16.7 µM]
CCNS(=O)(=O)c1ccc(CCC(=O)Nc2cc(Cl)ccc2Oc2ccccc2)cc1	/	/	/	2	-5	107*
Cn1ccc2c(-c3ccccc3F)cc3c(c21)C1CCC3C1 (stereo not given)	-15	1	3	2	-1	9
COc1ccccc1-c1ccc2c(c1)O[C@H](CN(C)C(C)=O)[C@H](C)CN([C@@H](C)CO)S2(=O)=O	-1	-4	/	4	/	25[16.7 µM]
COc1ccc(C2=Nc3ccccc3N(C(=O)Cc3cc(OC)cc(OC)c3)C2C(=O)NC(C)C)cc1 (stereo not given)	-59	3	-174	-10	/	-18
C[C@@H]1CCCCO[C@H](CN(C)C(=O)c2ccccc2)[C@H](C)CN([C@H](C)CO)C(=O)c2cc(NC(=O)C3CCCCC3)ccc2O1	1	5	1	/	/	-10[16.7 µM]
C[C@H]1CCCCO[C@@H](CN(C)Cc2ccc3c(c2)OCO3)[C@@H](C)CN([C@@H](C)CO)C(=O)c2cc(NC(=O)Nc3cccc4ccccc34)ccc2O1	46	/	36	/	/	50[16.7 µM]
COc1cccc2sc3cc(C#Cc4ccccn4)ccc3c(=O)c12	-95	-1	-45	6	0	-25
Cc1cccc(C)c1-n1nnnc1C(c1ccnc2ccccc12)N(Cc1ccccc1)Cc1ccccc1 (stereo not given)	14	-2	3	11	/	90*
C[C@@H]1CN([C@H](C)CO)C(=O)c2cc(NC(=O)Nc3cccc4ccccc34)ccc2O[C@H]1CN(C)Cc1ccc(Cl)c(Cl)c1	-15	-2	/	-4	/	-19[16.7 µM]
O=C(C[C@@H]1C=C[C@@H](NS(=O)(=O)c2ccc(F)cc2)[C@H](CO)O1)NCc1ccncn1	-2	-2	-7	2	/	-7[16.7 µM]
COc1cc(SC)ccc1C(=O)Nc1ccc(Br)cn1	73*	0	3	12	-19	-11
CNC(=O)C[C@@H]1CC[C@@H]2[C@H](COc3ccc(NC(=O)c4ccc(F)cc4)cc3C(=O)N2C)O1	-5	/	-3	-12	/	-1[16.7 µM]
COCCNC(=O)C[C@H]1C[C@@H]2c3cc(NS(=O)(=O)c4ccccc4)ccc3O[C@@H]2[C@@H](CO)O1	-5	-1	-7	/	/	18[16.7 µM]
COc1ccc(S(=O)(=O)Nc2ccc3c(c2)C(=O)N([C@@H](C)CO)C[C@@H](C)[C@@H](CN(C)Cc2ccc(C(=O)Nc4ccccc4N)cc2)O3)cc1	49	2	/	/	/	-19[16.7 µM]
COc1ccc(N/C=C/C(=O)c2cc(OC)c(OC)c(OC)c2)cc1	36	6	19	17	38*	-206
C[C@@H]1CN([C@H](C)CO)C(=O)c2cc(NS(=O)(=O)c3ccccc3)ccc2O[C@@H](C)CCCCO[C@H]1CN(C)Cc1ccc(C(F)(F)F)cc1	-7	5	102*	4	/	10[16.7 µM]
O=C(/C=C/Nc1ccccc1)c1ccccc1	/	/	/	/	-19	/
COc1ccc(-c2cc(NC=O)c3ncc(-c4ccc(OC)c(OC)c4)n3c2)c(OC)c1	47	7	83*	0	14	-27
Cc1noc(C)c1NC(=O)N(C)C[C@@H]1Oc2c(NC(=O)C3CC3)cccc2C(=O)N([C@@H](C)CO)C[C@@H]1C	9	-5	/	/	/	-1[16.7 µM]
COc1ccc(NC(=O)N(C)C[C@H]2OCCCC[C@H](C)Oc3ccc(NC(=O)Nc4cccc5ccccc45)cc3C(=O)N([C@H](C)CO)C[C@@H]2C)cc1	0	/	-12	/	/	-2[16.7 µM]
O=C(C[C@@H]1C[C@@H]2c3cc(NS(=O)(=O)c4ccc(F)cc4)ccc3O[C@@H]2[C@H](CO)O1)NCc1ccc(Cl)cc1	7	-1	3	9	/	23[16.7 µM]
C[C@H](CO)N1C[C@H](C)[C@@H](CN(C)Cc2ccc(O)cc2)OCc2ccccc2-c2c(n(C)c3ccccc23)C1=O	/	5	0	-13	/	/
SMILES	EWS-Fli block	MLL AF4-AF9 inh	PAX8 inh HTS	FN deposit inh	N-glyco inh	Env fusion inh
CC[C@@]1(O)C(=O)OCc2c1cc1n(c2=O)Cc2cc3c(N)cccc3nc2-1	?	-2	99*	-8	-14	68*
Cc1ccc(NC(=O)C2=C(c3ccccc3)S(=O)(=O)CCS2(=O)=O)cc1	65*	-2	116*	/	3	-40
C[C@@H]1CN([C@H](C)CO)C(=O)c2cc(NC(=O)Nc3ccc(F)cc3)ccc2O[C@@H](C)CCCCO[C@H]1CN(C)C(=O)NC1CCCCC1	14	3	84*	5	/	3[16.7 µM]
COc1ccc(S(=O)(=O)NNC(=O)C23CC4CC(CC(C4)C2)C3)cc1[N+](=O)[O-]	-1	0	2	10	0	76*
COc1ccc(CNC(=O)c2cc(C3CC3)nc3c2cnn3C(C)C)cc1	8	32*	14	-27	1	3
Cc1ccc2c(c1)c1c(n2CC(O)CNC2CCCCC2)CCCC1 (stereo not given)	25	30*	12	-2	1	-33
COc1ccccc1NC(=O)N[C@@H]1CC[C@H](CCNS(=O)(=O)c2ccc(F)cc2)O[C@@H]1CO	1	1	4	/	/	18[16.7 µM]
CC(=O)N(C)C[C@H]1Oc2ncc(C#Cc3ccncc3)cc2C(=O)N([C@@H](C)CO)C[C@@H]1C	-7	-10	/	0	/	-14[16.7 µM]
COc1ccc(S(=O)(=O)N(C)C[C@@H]2OCCCC[C@@H](C)Oc3ccc(NC(=O)Nc4cccc5ccccc45)cc3C(=O)N([C@H](C)CO)C[C@H]2C)cc1	13	-17	-1	/	/	-14[16.7 µM]
CCCN1C[C@H](C)[C@H](OC)CN(C)C(=O)c2cc(NC(=O)C3CC3)ccc2OC[C@@H]1C	8	-2	-8	-4	/	/
COc1ccc(S(=O)(=O)N2CCCCN3[C@@H](CO)[C@H](c4ccc(C#CC(C)C)cc4)[C@@H]3C2)cc1	27	3	74*	/	/	/
N#CC(Cc1ccccc1OC(F)F)c1nc2ccccc2[nH]1 (stereo not given)	-10	0	76*	4	1	/
O=C(C[C@@H]1C[C@H]2c3cc(NS(=O)(=O)c4ccc(F)cc4)ccc3O[C@H]2[C@@H](CO)O1)NCc1ccc(-c2ccccc2)cc1	-10	0	73*	12	/	25[16.7 µM]
CC1(Cc2ccccc2OC(F)(F)F)C(=O)Nc2ccc(-c3ccsc3)cc21 (stereo not given)	3	-9	5	1	-5	71*
CO[C@@H]1CN(C)C(=O)c2cc(NS(C)(=O)=O)ccc2OC[C@H](C)N(C(=O)c2ccc3c(c2)OCO3)C[C@@H]1C	7	-1	-30	12	/	/
COc1ccc(NC(=O)Nc2ccc3c(c2)C(=O)N([C@@H](C)CO)C[C@@H](C)[C@H](CN(C)CC2CCCCC2)OCCCC[C@H](C)O3)cc1	-9	1	-20	/	/	10[16.7 µM]
CCC(C)(C)NC(=O)C(c1sccc1C)N(Cc1ccco1)C(=O)c1csnn1 (stereo not given)	6	2	-3	-2	2	55*
Oc1ccc(/C=N/N(Cc2ccccc2)c2ccccc2)c(O)c1O	-66	27*	15	-5	3	6
